Assay results pooled from the literature.
Compare with care: the assays were run in different laboratories.
Organism: Pseudomonas aeruginosa
Observed: microbial growth

For `COC(=O)c1cc(-c2cccc(NC(=S)Nc3cc(C(F)(F)F)cc(C(F)(F)F)c3)c2)on1`, the MIC was greater than 64 µg/mL (broth dilution; ATCC27853).
With `C[C@@H](O)[C@H]1C(=O)N2C(C(=O)O)=C(S[C@@H]3CN[C@H](C(=O)N(C)C)C3)[C@H](C)[C@H]12` the MIC was 2 µg/mL.
With `Nc1nc(-c2ccc(NC(=O)Nc3cccc(-c4c[nH]c(N)n4)c3F)cc2F)c[nH]1` the MIC was greater than 200 µM (broth dilution; PAO1).
The MIC of `COC(=O)c1cc(-c2cccc(NC(=S)Nc3ccccc3)c2)on1` is reported as greater than 64 µg/mL (broth dilution; ATCC27853).
`CCCCCCC#Cc1cncc(-c2nnc(SCc3cc([N+](=O)[O-])cc([N+](=O)[O-])c3)n2C)c1` gave an MIC of no less than 20 µg/mL.
`CC1(C)SC2C(NC(=O)C(NC(=O)C3=C(O)CN(c4ccccc4)C3=O)c3ccccc3)C(=O)N2C1C(=O)O` (stereo not drawn) gave an MIC of 100 µg/mL.
With `COC(=O)c1cc(-c2cccc(NC(=O)NCc3ccccc3)c2)on1` the MIC was greater than 64 µg/mL (broth dilution; ATCC27853).
`CC1(C)S[C@@H]2[C@H](NC(=O)[C@H](N)c3ccccc3)C(=O)N2[C@H]1C(=O)O` has an MIC of greater than 64 µg/mL (broth dilution; ATCCBAA2108; drug-resistant strain).
For `CC(=O)C1=C(O)C(CC(C)C)NC1=O` (stereo not drawn), the MIC was greater than 200 µg/mL (PA01).
`C[n+]1c(/C=C/c2c[nH]c3ccccc23)cc(/C=C2\Sc3ccccc3N2CCCN2CCCC2)c2ccccc21.[I-]` has an MIC of 32 µg/mL (broth dilution; ATCCBAA2108; drug-resistant strain).
For `CCCCCCCCCCCC(=O)OC[C@H]1O[C@@H](n2cc(C)c(=O)[nH]c2=O)C[C@@H]1O`, the MIC was 8 µg/mL (broth dilution).
With `C[n+]1c(/C=C/c2ccc(O)cc2)cc(/C=C2\Sc3ccccc3N2CCCN2CCCC2)c2ccccc21.[I-]` the MIC was greater than 64 µg/mL (broth dilution; ATCCBAA2108; drug-resistant strain).
The MIC of `C[C@H]1COCCN1c1nc(NCc2cccnc2C(F)(F)F)c2cccnc2n1` is reported as 64 µg/mL (broth dilution; NCTC13437).
The MIC of `CCOC(=O)c1nnn(-c2cccc(NC(=O)Nc3ccc(Cl)c(Cl)c3)c2)c1C` is reported as greater than 64 µg/mL (broth dilution; ATCC27853).
With `CO[C@H]1/C=C/O[C@@]2(C)Oc3c(C)c(O)c4c(O)c(c(/C=N/N5CCN(C)CC5)c(O)c4c3C2=O)NC(=O)/C(C)=C\C=C\[C@H](C)[C@H](O)[C@@H](C)[C@@H](O)[C@@H](C)[C@H](OC(C)=O)[C@@H]1C` the MIC was greater than 64 µg/mL (broth dilution; ATCCBAA2108; drug-resistant strain).
